ChEMBL document CHEMBL1154748, “4-Pyridylanilinothiazoles that selectively target von Hippel-Lindau deficient renal cell carcinoma cells by inducing autophagic cell death” (2010)

Columns and labels:
[1] = Growth inhibition of VHL-null human RCC4 cells after 4 days by XTT assay; format: functional; conditions: RCC4, 96 h
Procedure, shortened: (§1)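 XTT read-out: 5000 cells/well plated, vehicle or drug added next day, 4-day exposure. Then phenol red-free medium with 0.3 mg/mL XTT, 20% FCS and 2.65 μg/mL N-methyldibenzopyrazine methyl sulfate, 1-2 h at 37 °C, absorbance at 450 nm. GI50 by linear interpolation; single determinations in triplicate. Ratio is the intraexperiment RCC4-VHL GI50 / RCC4 GI50.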

[2] = Ratio of IC50 for human RCC4-VHL cells to IC50 for VHL-null human RCC4 cells; format: functional; procedure, shortened: as §1

Cc1cccc(Nc2nc(-c3ccncc3)c(C(N)=O)s2)c1
GI50 [1]: 19.2 µM | RatioGI50 [2]: >2

FC(F)(F)c1ccc(Nc2nc(-c3ccncc3)cs2)cc1
GI50 [1]: > 40 µM

Cc1cccc(Nc2nc(-c3ccnc(Cl)c3)cs2)c1
GI50 [1]: 2.2 µM | RatioGI50 [2]: 3.8

CCc1cccc(Nc2nc(-c3ccncc3)cs2)c1
GI50 [1]: 2.5 µM | RatioGI50 [2]: 9.6

Cc1cccc(C(=O)Nc2nc(-c3ccncc3)cs2)c1
GI50 [1]: > 40 µM

FC(F)(F)c1ccccc1Nc1nc(-c2ccncc2)cs1
GI50 [1]: > 40 µM

Cc1cccc(Nc2nc(-c3ccncc3)c(CO)s2)c1
GI50 [1]: 7 µM | RatioGI50 [2]: 2.4

Cc1cccc(N(CCO)c2nc(-c3ccncc3)cs2)c1
GI50 [1]: > 40 µM

Cc1ccccc1Nc1nc(-c2ccncc2)cs1
GI50 [1]: > 40 µM

COc1ccc(C(=O)Nc2nc(-c3ccncc3)cs2)cc1
GI50 [1]: > 40 µM

OCc1sc(Nc2ccccc2)nc1-c1ccncc1
GI50 [1]: 30 µM | RatioGI50 [2]: >1.3

CCN(CC)Cc1sc(Nc2cccc(C)c2)nc1-c1ccncc1
GI50 [1]: 13 µM | RatioGI50 [2]: 1.4

Oc1ccc(Nc2nc(-c3ccccn3)cs2)cc1
GI50 [1]: 36 µM | RatioGI50 [2]: 0.7

N#Cc1ccc(Nc2nc(-c3ccncc3)cs2)cc1
GI50 [1]: > 40 µM

Cc1cccc(Nc2nc(-c3ccncc3Br)cs2)c1
GI50 [1]: 3.9 µM | RatioGI50 [2]: >10

CC(=O)c1ccc(-c2cnccc2-c2csc(Nc3cccc(C)c3)n2)cc1
GI50 [1]: 3.9 µM | RatioGI50 [2]: 9

FC(F)(F)c1cccc(Nc2nc(-c3ccncc3)cs2)c1
GI50 [1]: > 40 µM

COc1ccccc1Nc1nc(-c2ccncc2)cs1
GI50 [1]: 33.4 µM | RatioGI50 [2]: >1.2

Cc1cccc(Nc2nc(-c3ccncc3)c(C)s2)c1
GI50 [1]: 10 µM | RatioGI50 [2]: >4

Cc1ccc(Nc2nc(-c3ccncc3)cs2)cc1C
GI50 [1]: 6.5 µM | RatioGI50 [2]: 6.4

CCOC(=O)c1sc(Nc2cccc(C)c2)nc1-c1ccncc1
GI50 [1]: > 40 µM

Cc1cccc(Nc2nc(Cc3cccnc3)cs2)c1
GI50 [1]: > 40 µM

Cc1cccc(Nc2nc(-c3ccccn3)cs2)c1
GI50 [1]: 37 µM | RatioGI50 [2]: 0.9

Cc1cccc(Nc2nc(-c3ccnc(CCCO)c3)cs2)c1
GI50 [1]: 5.2 µM | RatioGI50 [2]: >7.7

Cc1cccc(Nc2nc(-c3ccnc(C)c3)cs2)c1
GI50 [1]: > 40 µM

Cc1ccc(Nc2nc(-c3ccncc3)c(CO)s2)cc1
GI50 [1]: 14 µM | RatioGI50 [2]: 1.2

OCc1sc(Nc2ccc3c(c2)CCC3)nc1-c1ccncc1
GI50 [1]: 6.8 µM | RatioGI50 [2]: 1.4

COc1cc(-c2csc(Nc3cccc(C)c3)n2)ccn1
GI50 [1]: 28.7 µM | RatioGI50 [2]: 1.2

Clc1ccc(Nc2nc(-c3ccncc3)cs2)cc1
GI50 [1]: 38 µM | RatioGI50 [2]: >2

Cc1cccc(Nc2nc(-c3ccncc3N)cs2)c1
GI50 [1]: > 40 µM

c1ccc(Nc2nc(-c3cccnc3)cs2)cc1
GI50 [1]: > 40 µM

Clc1cccc(Nc2nc(-c3ccncc3)cs2)c1
GI50 [1]: 3 µM | RatioGI50 [2]: 5

N#Cc1cccc(Nc2nc(-c3ccncc3)cs2)c1
GI50 [1]: > 40 µM

Oc1ccc(Nc2nc(-c3cccnc3)cs2)cc1
GI50 [1]: > 40 µM

Cc1cccc(Nc2nc(-c3ccnc(Br)c3)cs2)c1
GI50 [1]: 2 µM | RatioGI50 [2]: 4.3

COc1cc(Nc2nc(-c3ccncc3)cs2)cc(OC)c1
GI50 [1]: > 40 µM

Cc1cccc(Nc2nc(-c3ccncc3CCCO)cs2)c1
GI50 [1]: 6.8 µM | RatioGI50 [2]: >5.9

O=[N+]([O-])c1ccccc1Nc1nc(-c2ccncc2)cs1
GI50 [1]: > 40 µM

Cc1cccc(Nc2nc(-c3cccnc3)cs2)c1
GI50 [1]: > 40 µM

Cc1ccc(C(=O)Nc2nc(-c3ccncc3)cs2)cc1
GI50 [1]: > 40 µM

COc1ccc(Nc2nc(-c3ccncc3)cs2)cc1
GI50 [1]: 14 µM | RatioGI50 [2]: 3.6

Cc1cccc(Nc2nc(-c3ccncc3)c(CCCO)s2)c1
GI50 [1]: 3.6 µM | RatioGI50 [2]: 3.7

Brc1cccc(Nc2nc(-c3ccncc3)cs2)c1
GI50 [1]: 12.4 µM | RatioGI50 [2]: >3.2

CC(=O)Nc1cnccc1-c1csc(Nc2cccc(C)c2)n1
GI50 [1]: 33.3 µM | RatioGI50 [2]: 1

CC(C)c1cccc(Nc2nc(-c3ccncc3)cs2)c1
GI50 [1]: 17 µM | RatioGI50 [2]: 1.4

Cc1cccc(C)c1Nc1nc(-c2ccncc2)cs1
GI50 [1]: > 40 µM

Cc1cccc(Nc2nc(-c3ccncc3[N+](=O)[O-])cs2)c1
GI50 [1]: 8.2 µM | RatioGI50 [2]: 4.1

c1cc(-c2csc(Nc3ccc4c(c3)OCO4)n2)ccn1
GI50 [1]: > 40 µM

Cc1cccc(Nc2nc(-c3ccncc3)c(CCCN3CCOCC3)s2)c1
GI50 [1]: 5.8 µM | RatioGI50 [2]: 1.6

Cc1cccc(Nc2nc(Cc3ccncc3)cs2)c1
GI50 [1]: 20.3 µM | RatioGI50 [2]: 24.4

CCc1cnccc1-c1csc(Nc2cccc(C)c2)n1
GI50 [1]: 6.2 µM | RatioGI50 [2]: 2.8

Cc1cccc(Nc2nc(-c3ccncc3)c(CN(C)C)s2)c1
GI50 [1]: 16 µM | RatioGI50 [2]: 2.3

Cc1cccc(Nc2nc(-c3ccncc3)c(CN3CCCCC3)s2)c1
GI50 [1]: 13 µM | RatioGI50 [2]: 1.9

Cc1cccc(Nc2nc(-c3ccncc3)c(C(=O)NCCCN3CCOCC3)s2)c1
GI50 [1]: > 40 µM

COC(=O)CCc1sc(Nc2cccc(C)c2)nc1-c1ccncc1
GI50 [1]: > 40 µM

CCOC(=O)c1sc(Nc2ccc3c(c2)CCC3)nc1-c1ccncc1
GI50 [1]: > 40 µM

CN(C)CCOc1ccc(Nc2nc(-c3ccncc3)cs2)cc1
GI50 [1]: 60 µM | RatioGI50 [2]: 1.3

C#Cc1cnccc1-c1csc(Nc2cccc(C)c2)n1
GI50 [1]: 1.35 µM | RatioGI50 [2]: 4.4

Fc1ccccc1Nc1nc(-c2ccncc2)cs1
GI50 [1]: 14.3 µM | RatioGI50 [2]: >2.8

Cc1cccc(Nc2nc(-c3ccnc(C#CCO)c3)cs2)c1
GI50 [1]: 9.3 µM | RatioGI50 [2]: 1.6

Fc1cccc(F)c1Nc1nc(-c2ccncc2)cs1
GI50 [1]: > 40 µM

Cc1cccc(Nc2nc(-c3ccncc3)c(C(=O)N(C)C)s2)c1
GI50 [1]: 16 µM | RatioGI50 [2]: >2.5

OCCc1ccc(Nc2nc(-c3ccncc3)cs2)cc1
GI50 [1]: 5 µM | RatioGI50 [2]: 16

Cc1ccc(Nc2nc(-c3ccncc3)cs2)cc1O
GI50 [1]: 12 µM | RatioGI50 [2]: 4.6

CC(C)(C)c1cccc(Nc2nc(-c3ccncc3)cs2)c1
GI50 [1]: > 40 µM

COc1cccc(Nc2nc(-c3ccncc3)cs2)c1
GI50 [1]: 3 µM | RatioGI50 [2]: 17

Cc1cccc(Nc2nc(-c3cc(Cl)nc(Cl)c3)cs2)c1
GI50 [1]: 15 µM | RatioGI50 [2]: 2.3

Fc1cccc(Nc2nc(-c3ccncc3)cs2)c1
GI50 [1]: > 40 µM

O=[N+]([O-])c1cccc(Nc2nc(-c3ccncc3)cs2)c1
GI50 [1]: > 40 µM

Cc1cccc(CNc2nc(-c3ccncc3)cs2)c1
GI50 [1]: > 40 µM

c1ccc(Nc2nc(-c3ccncc3)cs2)cc1
GI50 [1]: 7 µM | RatioGI50 [2]: >10

COC(=O)/C=C/c1sc(Nc2cccc(C)c2)nc1-c1ccncc1
GI50 [1]: 2.5 µM | RatioGI50 [2]: 2.8

C#Cc1cc(-c2csc(Nc3cccc(C)c3)n2)ccn1
GI50 [1]: 17.8 µM | RatioGI50 [2]: >2.2

Cc1cccc(Nc2nc(-c3ccncc3)c(C=O)s2)c1
GI50 [1]: 15 µM

Cc1cc(Nc2nc(-c3ccncc3)cs2)ccc1O
GI50 [1]: 70 µM | RatioGI50 [2]: 2.3

Cc1ccc(Nc2nc(-c3ccncc3)cs2)cc1
GI50 [1]: 2.5 µM | RatioGI50 [2]: 20

Cc1cccc(Nc2nc(-c3ccnc(F)c3)cs2)c1
GI50 [1]: 4.5 µM | RatioGI50 [2]: >8.9

COc1ccc(Nc2nc(-c3ccncc3)cs2)cc1OC
GI50 [1]: 24 µM | RatioGI50 [2]: 1.9

Cc1cccc(N(C)c2nc(-c3ccncc3)cs2)c1
GI50 [1]: 28 µM | RatioGI50 [2]: 0.6

CCc1cc(-c2csc(Nc3cccc(C)c3)n2)ccn1
GI50 [1]: 6.4 µM | RatioGI50 [2]: >6.3

Cc1cc(C)cc(Nc2nc(-c3ccncc3)cs2)c1
GI50 [1]: 4.5 µM | RatioGI50 [2]: >9

COc1cc(Nc2nc(-c3ccncc3)cs2)cc(OC)c1OC
GI50 [1]: > 40 µM

Cc1cccc(Nc2nc(-c3ccncc3)c(C(=O)NCCN(C)C)s2)c1
GI50 [1]: > 40 µM

O=C(Nc1nc(-c2ccncc2)cs1)c1ccccc1
GI50 [1]: > 40 µM

Cc1cccc(Nc2nc(-c3cc[n+]([O-])cc3)cs2)c1
GI50 [1]: > 40 µM

O=[N+]([O-])c1ccc(Nc2nc(-c3ccncc3)cs2)cc1
GI50 [1]: > 40 µM
